Reference: ChEMBL document CHEMBL1151266, “Cytotoxic principles from the formosan milkweed, Asclepias curassavica” (J Nat Prod, 2005)
Values after ≈ are worked out from the molar mass of the structure shown.

Columns and labels:
Type in all cases: functional, cell-based
HepG2 = assay: Cytotoxicity against human HepG2 cells after 3 days by MTT assay; settings: HepG2, 72 h
Summary of the method: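 Freshly trypsinized cells seeded at 5000-10 000 per well; test agents added from DMSO stock. After 3 days in culture, attached cells incubated with MTT (0.5 mg/mL, 1 h), then solubilized in DMSO; absorbance read at 550 nm.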

MDA-MB-231 = assay: Cytotoxicity against human MDA-MB-231 cells after 3 days by MTT assay; settings: MDA-MB-231, 72 h
Summary of the method: (§1)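 Freshly trypsinized cells seeded at 5000-10 000 per well; test agents added from DMSO stock. After 3 days in culture, attached cells incubated with MTT (0.5 mg/mL, 1 h), then solubilized in DMSO; absorbance read at 550 nm. IC50 taken as concentration reducing cell growth by 50%.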

MCF7 = assay: Cytotoxicity against human MCF7 cells after 3 days by MTT assay; settings: MCF7, 72 h; summary of the method: as §1
A549 = assay: Cytotoxicity against human A549 cells after 3 days by MTT assay; settings: A549, 72 h; summary of the method: as §1
KB = assay: Cytotoxicity against human KB cells

Compound | IC50 (HepG2) | IC50 (MDA-MB-231) | IC50 (MCF7) | IC50 (A549) | IC50 (KB)
C[C@@H]1C[C@@H](O)[C@]2(O)O[C@@H]3C[C@@]4(C=O)[C@@H](CC[C@@H]5[C@@H]4CC[C@]4(C)[C@@H](C6=CC(=O)OC6)C[C@@H](O)[C@]54O)C[C@H]3O[C@@H]2O1 | 0.16 µg/mL (≈ 0.292 µM) | 0.45 µg/mL (≈ 0.82 µM) | 0.38 µg/mL (≈ 0.693 µM) | 0.07 µg/mL (≈ 0.128 µM) | 
CC(=O)O[C@H]1C[C@@H](C)O[C@H]2O[C@@H]3C[C@@H]4CC[C@@H]5[C@H](CC[C@]6(C)[C@@H](C7=CC(=O)OC7)[C@H](OC(C)=O)C[C@]56O)[C@@]4(C=O)C[C@H]3O[C@]21O | 0.13 µg/mL (≈ 0.205 µM) | 0.39 µg/mL (≈ 0.616 µM) | 0.17 µg/mL (≈ 0.269 µM) | 0.02 µg/mL (≈ 0.0316 µM) | 
CC(=O)O[C@@H]1C[C@]2(O)[C@@H]3CC[C@H]4C[C@H]5O[C@@H]6O[C@H](C)C[C@H](O)[C@]6(O)O[C@@H]5C[C@]4(C=O)[C@H]3CC[C@]2(C)[C@H]1C1=CC(=O)OC1 | 0.39 µg/mL (≈ 0.66 µM) | 0.49 µg/mL (≈ 0.83 µM) | 0.28 µg/mL (≈ 0.474 µM) | 0.11 µg/mL (≈ 0.186 µM) | 
COc1cccc2c1C(=O)c1c(O)c3c(c(O)c1C2=O)C[C@@](O)(C(=O)CO)C[C@@H]3O[C@H]1C[C@H](N)[C@H](O)[C@H](C)O1 [DOXORUBICIN] |  |  | 0.56 µg/mL (≈ 1.03 µM) | 0.79 µg/mL (≈ 1.45 µM) | 
C[C@@H]1C[C@H](O)[C@]2(O)O[C@@H]3C[C@@]4(C=O)[C@@H](CC[C@@H]5[C@@H]4CC[C@]4(C)[C@@H](C6=CC(=O)OC6)CC[C@]54O)C[C@H]3O[C@@H]2O1 [CALOTROPIN] | 0.11 µg/mL (≈ 0.207 µM) | 0.16 µg/mL (≈ 0.3 µM) | 0.08 µg/mL (≈ 0.15 µM) | 0.02 µg/mL (≈ 0.0375 µM) | 0.015 µg/mL (≈ 0.0282 µM)
C[C@@H]1C[C@@]2(N=CCS2)[C@]2(O)O[C@@H]3C[C@@]4(C=O)[C@@H](CC[C@@H]5[C@@H]4CC[C@]4(C)[C@@H](C6=CC(=O)OC6)CC[C@]54O)C[C@H]3O[C@@H]2O1 [USCHARIN] | 1.1 µg/mL (≈ 1.87 µM) | 0.1 µg/mL (≈ 0.17 µM) | 0.04 µg/mL (≈ 0.0681 µM) | 0.01 µg/mL (≈ 0.017 µM) | 
CC(=O)O[C@H]1C[C@@H](C)O[C@H]2O[C@@H]3C[C@@H]4CC[C@@H]5[C@H](CC[C@]6(C)[C@@H](C7=CC(=O)OC7)[C@H](O)C[C@]56O)[C@@]4(C=O)C[C@H]3O[C@]21O | 0.51 µg/mL (≈ 0.863 µM) | 1.52 µg/mL (≈ 2.57 µM) | 1 µg/mL (≈ 1.69 µM) | 0.14 µg/mL (≈ 0.237 µM) | 
C[C@@H]1C[C@@H](O)[C@]2(O)O[C@@H]3C[C@@]4(C=O)[C@@H](CC[C@@H]5[C@@H]4CC[C@]4(C)[C@@H](C6=CC(=O)OC6)CC[C@]54O)C[C@H]3O[C@@H]2O1 [CALACTIN] | 0.02 µg/mL (≈ 0.0375 µM) | 0.03 µg/mL (≈ 0.0563 µM) | 0.01 µg/mL (≈ 0.0188 µM) | 0.0029 µg/mL (≈ 0.00544 µM) | 
C[C@@H]1C[C@H](O)[C@]2(O)O[C@@H]3C[C@@]4(C=O)[C@@H](CC[C@@H]5[C@@H]4CC[C@]4(C)[C@@H](C6=CC(=O)OC6)C[C@@H](O)[C@]54O)C[C@H]3O[C@@H]2O1 | 0.15 µg/mL (≈ 0.273 µM) | 0.98 µg/mL (≈ 1.79 µM) | 0.48 µg/mL (≈ 0.875 µM) | 0.1 µg/mL (≈ 0.182 µM) | 
C[C@]12CC[C@H](O)C[C@H]1CC[C@@H]1[C@@H]2CC[C@]2(C)[C@@H](C3=CC(=O)OC3)CC[C@]12O [DIGITOXIGENIN] | 0.12 µg/mL (≈ 0.32 µM) | 1.9 µg/mL (≈ 5.07 µM) | 1.69 µg/mL (≈ 4.51 µM) | 0.24 µg/mL (≈ 0.641 µM) | 
C[C@@H]1CC(=O)[C@]2(O)O[C@@H]3C[C@@]4(C=O)[C@@H](CC[C@@H]5[C@@H]4CC[C@]4(C)[C@@H](C6=CC(=O)OC6)CC[C@]54O)C[C@H]3O[C@@H]2O1 [USCHARIDIN] | 0.04 µg/mL (≈ 0.0754 µM) | 0.09 µg/mL (≈ 0.17 µM) | 0.04 µg/mL (≈ 0.0754 µM) | 0.01 µg/mL (≈ 0.0188 µM) | 
CC(=O)O[C@H]1C[C@@H](C)O[C@H]2O[C@@H]3C[C@@H]4CC[C@@H]5[C@H](CC[C@]6(C)[C@@H](C7=CC(=O)OC7)CC[C@]56O)[C@@]4(C=O)C[C@H]3O[C@]21O [ASCLEPIN] | 0.05 µg/mL (≈ 0.087 µM) | 0.06 µg/mL (≈ 0.104 µM) | 0.02 µg/mL (≈ 0.0348 µM) | 0.01 µg/mL (≈ 0.0174 µM) | 
